From ChEMBL document CHEMBL2086252, “Syntheses and evaluation of anticonvulsant activity of novel branched alkyl carbamates” (J Med Chem, 2012)
Activity calls are given as the source filed them. The calls are words filed in the database; no cut-off is given here.

What was measured:
[1] = test system: Rattus norvegicus; experiment: Neurotoxicity in pilocarpine-induced status epilepticus Sprague-Dawley albino rat model assessed as minimal motor impairment at 100 mg/kg, ip after 0.5 hrs by rotarod test; type: toxicity, organism-based; design: dose 100 mg/kg, route intraperitoneal; details: in vivo
[2] = test system: Mus musculus; experiment: Anticonvulsant activity in albino CF1 mouse assessed as protection against maximal electroshock-induced seizures at 30 mg/kg, ip after 4 hrs; type: functional, organism-based; design: dose 30 mg/kg
How it was run: (§1)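 Mice dosed ip at 30, 100 or 300 mg/kg, then tested 0.5 h and 4 h after administration in the MES or scMet test. Protection was recorded as animals protected over animals tested. Neurotoxicity was recorded as motor impairment or sedation, as animals affected over animals tested.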

[3] = test system: Mus musculus; experiment: Anticonvulsant activity in albino CF1 mouse assessed as protection against subcutaneous metrazol-induced seizures at 300 mg/kg, ip after 4 hrs; type: functional, organism-based; design: dose 300 mg/kg; how it was run: as §1
[4] = test system: Mus musculus; experiment: Anticonvulsant activity in albino CF1 mouse assessed as protection against subcutaneous metrazol-induced seizures at 300 mg/kg, ip after 0.5 hrs; type: functional, organism-based; design: dose 300 mg/kg; how it was run: as §1
[5] = test system: Rattus norvegicus; experiment: Neurotoxicity in pilocarpine-induced status epilepticus Sprague-Dawley albino rat model assessed as minimal motor impairment at 30 mg/kg, ip after 0.25 hr by rotarod test; type: toxicity, organism-based; design: dose 30 mg/kg, route intraperitoneal; details: in vivo
How it was run: (§2)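 Rat pilocarpine status epilepticus model: test carbamate given at 0 or 30 min after the first observed Racine stage 3 motor seizure, which marks SE onset. Neurotoxicity was scored within the same model.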

[6] = test system: Rattus norvegicus; experiment: Anticonvulsant activity in Sprague-Dawley albino rat assessed as protection against pilocarpine-induced status epilepticus at 65 mg/kg, ip; type: functional, organism-based; design: dose 65 mg/kg
How it was run: (§3)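 Pilocarpine status epilepticus model in rats. Number and severity of convulsive seizures were observed behaviourally.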

[7] = test system: Rattus norvegicus; experiment: Neurotoxicity in pilocarpine-induced status epilepticus Sprague-Dawley albino rat model assessed as minimal motor impairment at 100 mg/kg, ip after 2 hrs by rotarod test; type: toxicity, organism-based; design: dose 100 mg/kg, route intraperitoneal; details: in vivo
[8] = test system: Mus musculus; experiment: Anticonvulsant activity in albino CF1 mouse assessed as protection against subcutaneous metrazol-induced seizures at 100 mg/kg, ip after 0.5 hrs; type: functional, organism-based; design: dose 100 mg/kg; how it was run: as §1
[9] = test system: Rattus norvegicus; experiment: Neurotoxicity in pilocarpine-induced status epilepticus Sprague-Dawley albino rat model assessed as minimal motor impairment at 30 mg/kg, ip after 1 hr by rotarod test; type: toxicity, organism-based; design: dose 30 mg/kg, route intraperitoneal; details: in vivo; how it was run: as §2
[10] = test system: Mus musculus; experiment: Anticonvulsant activity in albino CF1 mouse assessed as protection against subcutaneous metrazol-induced seizures at 100 mg/kg, ip after 4 hrs; type: functional, organism-based; design: dose 100 mg/kg; how it was run: as §1
[11] = test system: Mus musculus; experiment: Anticonvulsant activity in albino CF1 mouse assessed as protection against maximal electroshock-induced seizures at 300 mg/kg, ip after 4 hrs; type: functional, organism-based; design: dose 300 mg/kg; how it was run: as §1
[12] = test system: Mus musculus; experiment: Neurotoxicity in albino CF1 mouse assessed as minimal motor impairment at 30 mg/kg, ip after 4 hrs by rotarod test; type: toxicity, organism-based; design: dose 30 mg/kg, route intraperitoneal; details: in vivo; how it was run: as §1
[13] = test system: Mus musculus; experiment: Anticonvulsant activity in albino CF1 mouse assessed as protection against subcutaneous metrazol-induced seizures at 30 mg/kg, ip after 4 hrs; type: functional, organism-based; design: dose 30 mg/kg; how it was run: as §1
[14] = test system: Mus musculus; experiment: Neurotoxicity in albino CF1 mouse assessed as minimal motor impairment at 300 mg/kg, ip after 0.5 hrs by rotarod test; type: toxicity, organism-based; design: dose 300 mg/kg, route intraperitoneal; details: in vivo; how it was run: as §1
[15] = test system: Rattus norvegicus; experiment: Neurotoxicity in pilocarpine-induced status epilepticus Sprague-Dawley albino rat model assessed as minimal motor impairment at 30 mg/kg, ip after 4 hrs by rotarod test; type: toxicity, organism-based; design: dose 30 mg/kg, route intraperitoneal; details: in vivo; how it was run: as §2
[16] = test system: Mus musculus; experiment: Neurotoxicity in albino CF1 mouse assessed as minimal motor impairment at 100 mg/kg, ip after 4 hrs by rotarod test; type: toxicity, organism-based; design: dose 100 mg/kg, route intraperitoneal; details: in vivo; how it was run: as §1
[17] = test system: Rattus norvegicus; experiment: Neurotoxicity in pilocarpine-induced status epilepticus Sprague-Dawley albino rat model assessed as minimal motor impairment at 30 mg/kg, ip after 0.5 hrs by rotarod test; type: toxicity, organism-based; design: dose 30 mg/kg, route intraperitoneal; details: in vivo; how it was run: as §2
[18] = test system: Rattus norvegicus; experiment: Neurotoxicity in pilocarpine-induced status epilepticus Sprague-Dawley albino rat model assessed as minimal motor impairment at 65 mg/kg, ip after 0.5 hrs by rotarod test; type: toxicity, organism-based; design: dose 65 mg/kg, route intraperitoneal; details: in vivo; how it was run: as §2
[19] = test system: Mus musculus; experiment: Anticonvulsant activity in albino CF1 mouse assessed as protection against subcutaneous metrazol-induced seizures at 30 mg/kg, ip after 0.5 hrs; type: functional, organism-based; design: dose 30 mg/kg; how it was run: as §1
[20] = test system: Mus musculus; experiment: Neurotoxicity in albino CF1 mouse assessed as minimal motor impairment at 30 mg/kg, ip after 0.5 hrs by rotarod test; type: toxicity, organism-based; design: dose 30 mg/kg, route intraperitoneal; details: in vivo; how it was run: as §1
[21] = test system: Mus musculus; experiment: Anticonvulsant activity in albino CF1 mouse assessed as protection against maximal electroshock-induced seizures at 30 mg/kg, ip after 0.5 hrs; type: functional, organism-based; design: dose 30 mg/kg; how it was run: as §1
[22] = test system: Rattus norvegicus; experiment: Neurotoxicity in pilocarpine-induced status epilepticus Sprague-Dawley albino rat model assessed as minimal motor impairment at 100 mg/kg, ip after 4 hrs by rotarod test; type: toxicity, organism-based; design: dose 100 mg/kg, route intraperitoneal; details: in vivo
[23] = test system: Mus musculus; experiment: Anticonvulsant activity in albino CF1 mouse assessed as protection against maximal electroshock-induced seizures at 300 mg/kg, ip after 0.5 hrs; type: functional, organism-based; design: dose 300 mg/kg; how it was run: as §1
[24] = test system: Mus musculus; experiment: Anticonvulsant activity in albino CF1 mouse assessed as protection against maximal electroshock-induced seizures at 100 mg/kg, ip after 0.5 hrs; type: functional, organism-based; design: dose 100 mg/kg; how it was run: as §1
[25] = test system: Rattus norvegicus; experiment: Neurotoxicity in pilocarpine-induced status epilepticus Sprague-Dawley albino rat model assessed as minimal motor impairment at 100 mg/kg, ip after 0.25 hr by rotarod test; type: toxicity, organism-based; design: dose 100 mg/kg, route intraperitoneal; details: in vivo
[26] = test system: Mus musculus; experiment: Anticonvulsant activity in albino CF1 mouse assessed as protection against maximal electroshock-induced seizures at 100 mg/kg, ip after 4 hrs; type: functional, organism-based; design: dose 100 mg/kg; how it was run: as §1
[27] = test system: Mus musculus; experiment: Neurotoxicity in albino CF1 mouse assessed as minimal motor impairment at 300 mg/kg, ip after 4 hrs by rotarod test; type: toxicity, organism-based; design: dose 300 mg/kg, route intraperitoneal; details: in vivo; how it was run: as §1
[28] = test system: Rattus norvegicus; experiment: Anticonvulsant activity in ip dosed Sprague-Dawley albino rat assessed as protection against pilocarpine-induced status epilepticus after 0.5 hrs; type: functional; how it was run: as §3
[29] = test system: Rattus norvegicus; experiment: Neurotoxicity in pilocarpine-induced status epilepticus Sprague-Dawley albino rat model assessed as minimal motor impairment at 30 mg/kg, ip after 2 hrs by rotarod test; type: toxicity, organism-based; design: dose 30 mg/kg, route intraperitoneal; details: in vivo; how it was run: as §2
[30] = test system: Rattus norvegicus; experiment: Neurotoxicity in pilocarpine-induced status epilepticus Sprague-Dawley albino rat model assessed as minimal motor impairment at 300 mg/kg, ip after 1 hr by rotarod test; type: toxicity, organism-based; design: dose 300 mg/kg, route intraperitoneal; details: in vivo; how it was run: as §2
[31] = test system: Rattus norvegicus; experiment: Neurotoxicity in Sprague-Dawley albino rat assessed as minimal motor impairment at 30 mg/kg, po by rotarod test; type: toxicity, organism-based; design: dose 30 mg/kg, route oral; details: in vivo
How it was run: (§4)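 Rats dosed orally. Anti-MES protection was scored as animals protected over animals tested at each time after dosing. Neurotoxicity was scored as motor impairment or sedation, as animals affected over animals tested.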

[32] = test system: Rattus norvegicus; experiment: Neurotoxicity in pilocarpine-induced status epilepticus Sprague-Dawley albino rat model assessed as minimal motor impairment at 300 mg/kg, ip after 0.25 hr by rotarod test; type: toxicity, organism-based; design: dose 300 mg/kg, route intraperitoneal; details: in vivo; how it was run: as §2
[33] = test system: Rattus norvegicus; experiment: Neurotoxicity in pilocarpine-induced status epilepticus Sprague-Dawley albino rat model assessed as minimal motor impairment at 100 mg/kg, ip after 1 hr by rotarod test; type: toxicity, organism-based; design: dose 100 mg/kg, route intraperitoneal; details: in vivo
[34] = test system: Rattus norvegicus; experiment: Anticonvulsant activity in Sprague-Dawley albino rat assessed as protection against maximal electroshock-induced seizures at 30 mg/kg, po after 15 mins; type: functional, organism-based; design: dose 30 mg/kg; how it was run: as §4
[35] = test system: Rattus norvegicus; experiment: Neurotoxicity in pilocarpine-induced status epilepticus Sprague-Dawley albino rat model assessed as minimal motor impairment at 300 mg/kg, ip after 2 hrs by rotarod test; type: toxicity, organism-based; design: dose 300 mg/kg, route intraperitoneal; details: in vivo; how it was run: as §2
[36] = test system: Rattus norvegicus; experiment: Anticonvulsant activity in Sprague-Dawley albino rat assessed as protection against maximal electroshock-induced seizures at 30 mg/kg, po after 2 hrs; type: functional, organism-based; design: dose 30 mg/kg; how it was run: as §4
[37] = test system: Rattus norvegicus; experiment: Neurotoxicity in pilocarpine-induced status epilepticus Sprague-Dawley albino rat model assessed as minimal motor impairment at 300 mg/kg, ip after 0.5 hrs by rotarod test; type: toxicity, organism-based; design: dose 300 mg/kg, route intraperitoneal; details: in vivo; how it was run: as §2
[38] = test system: Rattus norvegicus; experiment: Neurotoxicity in pilocarpine-induced status epilepticus Sprague-Dawley albino rat model assessed as minimal motor impairment at 300 mg/kg, ip after 4 hrs by rotarod test; type: toxicity, organism-based; design: dose 300 mg/kg, route intraperitoneal; details: in vivo; how it was run: as §2
[39] = test system: Rattus norvegicus; experiment: Anticonvulsant activity in Sprague-Dawley albino rat assessed as protection against maximal electroshock-induced seizures at 30 mg/kg, po after 4 hrs; type: functional, organism-based; design: dose 30 mg/kg; how it was run: as §4
[40] = test system: Mus musculus; experiment: Neurotoxicity in albino CF1 mouse assessed as minimal motor impairment at 100 mg/kg, ip after 0.5 hrs by rotarod test; type: toxicity, organism-based; design: dose 100 mg/kg, route intraperitoneal; details: in vivo; how it was run: as §1

`CCC(C)C(COC(N)=O)C(C)C` (racemic) was tested, and the Activity [1] was “Toxic”, the Activity [2] was “inactive” and the Activity [3] was “inactive”. For the same compound, the Activity [4] was “Active”, the Activity [5] was “Non-toxic” and the Activity [6] was “Active”. The Activity [7] was “Non-toxic”, the Activity [8] was “Active” and the Activity [9] was “Non-toxic”. The Activity [10] was “inactive”, the Activity [11] was “inactive” and the Activity [12] was “Non-toxic”. The Activity [13] was “inactive”, the Activity [14] was “Toxic” and the Activity [15] was “Non-toxic”. The Activity [16] was “Non-toxic”, the Activity [17] was “Non-toxic” and the Activity [18] was “Non-toxic”. The Activity [19] was “inactive”, the Activity [20] was “Non-toxic” and the Activity [21] was “inactive”. For the same compound, the Activity [22] was “Non-toxic”, the Activity [23] was “Active” and the Activity [24] was “Active”. For the same compound, the Activity [25] was “Toxic”, the Activity [26] was “inactive” and the Activity [27] was “Non-toxic”. For the same compound, the ED50 [28] was 114 mg/kg, the ED97 [28] was 199 mg/kg and the Activity [29] was “Non-toxic”.
For `CCCC(COC(N)=O)C(C)C` (racemic), the Activity [30] was “Toxic”, the Activity [1] was “Toxic” and the Activity [2] was “inactive”. The Activity [31] was “Non-toxic”, the Activity [3] was “inactive” and the Activity [32] was “Toxic”. For the same compound, the Activity [33] was “Toxic”, the Activity [4] was “Active” and the Activity [5] was “Non-toxic”. For the same compound, the Activity [6] was “Active”, the Activity [7] was “Non-toxic” and the Activity [8] was “inactive”. The Activity [9] was “Non-toxic”, the Activity [10] was “inactive” and the Activity [11] was “inactive”. For the same compound, the Activity [12] was “Non-toxic”, the Activity [13] was “inactive” and the Activity [14] was “Toxic”. The Activity [15] was “Non-toxic”, the Activity [34] was “inactive” and the Activity [35] was “Toxic”. The Activity [16] was “Non-toxic”, the Activity [17] was “Non-toxic” and the Activity [18] was “Non-toxic”. For the same compound, the Activity [36] was “inactive”, the Activity [19] was “inactive” and the Activity [20] was “Non-toxic”. For the same compound, the Activity [37] was “Toxic”, the Activity [21] was “inactive” and the Activity [22] was “Non-toxic”. The Activity [23] was “Active”, the Activity [38] was “Toxic” and the Activity [39] was “inactive”. For the same compound, the Activity [40] was “Non-toxic”, the Activity [24] was “Active” and the Activity [25] was “Toxic”. For the same compound, the Activity [26] was “inactive”, the Activity [27] was “Non-toxic” and the ED50 [28] was 107 mg/kg. The ED97 [28] was 151 mg/kg and the Activity [29] was “Non-toxic”.
